Test results taken from ChEMBL document CHEMBL1131620, “Identification of novel ligands for the gabapentin binding site on the alpha2delta subunit of a calcium channel and their evaluation as anticonvulsant agents” (J Med Chem, 1998).

Assay: Inhibition of specific binding of [3H]gabapentin to Gabapentin binding sites located on the alpha-2-delta subunit of calcium channel.
Design: species or system Oryctolagus cuniculus
Method in brief: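 [3H]Gabapentin displacement from gabapentin sites on the calcium channel α2δ subunit. IC50 (nM) is the concentration giving half-maximal inhibition of specific radioligand binding.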

| SMILES | IC50 [nM] |
| --- | --- |
| NC[C@]1(CC(=O)O)CC[C@@H](c2ccccc2)CC1 | > 10000 |
| C[C@@H]1C[C@H](C)CC(CN)(CC(=O)O)C1 (stereo in doubt; 28) | > 10000 |
| CC1(C)CC(C)(C)CC(CN)(CC(=O)O)C1 | > 10000 |
| CCCC1CCCC(CN)(CC(=O)O)C1 (configuration not stated) | 3300 |
| C[C@H]1CCC[C@](CN)(CC(=O)O)C1 | 73 |
| C[C@@H]1C[C@H](C)CC(CN)(CC(=O)O)C1 (stereo in doubt; 27) | 140 |
| NCC1(CC(=O)O)CCSCC1 | 385 |
| NCC1(CC(=O)O)CCCCC1C1CCCCC1 (configuration not stated) | > 10000 |
| CC(C)C1CCCC(CN)(CC(=O)O)C1 (configuration not stated) | 6270 |
| CC1(C)CCC(CN)(CC(=O)O)CC1 | 1310 |
| CCC1CCCC(CN)(CC(=O)O)C1 (configuration not stated) | 280 |
| NCC1(CC(=O)O)CCNCC1 | > 10000 |
| C[C@@H]1CCC[C@@](CN)(CC(=O)O)C1 | 42 |
| C[C@H]1CC[C@](CN)(CC(=O)O)CC1 | > 10000 |
| NCC1(CC(=O)O)CCOCC1 | 2380 |
| C[C@H]1CC[C@@](CN)(CC(=O)O)CC1 | 440 |
| NCC1(CC(=O)O)CCCC(c2ccccc2)C1 (configuration not stated) | > 10000 |
| CC1(C)CCCC(CN)(CC(=O)O)C1 (configuration not stated) | 880 |
| CC1CCCC(CN)(CC(=O)O)C1 (configuration not stated) | > 10000 |
| COC1CCCCC1(CN)CC(=O)O (configuration not stated) | > 10000 |
| CC[C@H]1CC[C@@](CN)(CC(=O)O)CC1 | 700 |
